Measurements reported in ChEMBL document CHEMBL1152918, “Simplexins A-I, eunicellin-based diterpenoids from the soft coral Klyxum simplex” (2009).
Values after ≈ are worked out from the molar mass of the structure shown. Active and inactive are the calls of the source. The calls are words filed in the database; no cut-off is given here.

Columns and labels:
Type in all cases: functional
[1] = tested on: MCF7; assay: Cytotoxicity against human MCF7 cells by MTT assay; details: read-out: ED50 (the source's name)
[2] = tested on: HEp-2; assay: Cytotoxicity against human Hep2 cells by MTT assay; details: read-out: ED50 (the source's name)
[3] = tested on: Daoy; assay: Cytotoxicity against human DaOY cells by MTT assay; details: read-out: ED50 (the source's name)
[4] = tested on: HeLa; assay: Cytotoxicity against human HeLa cells by MTT assay; details: read-out: ED50 (the source's name)
[5] = tested on: RAW264.7; assay: Antiinflammatory activity against LPS-stimulated mouse RAW264.7 cells assessed as reduction in COX-2 level at 10 uM relative to control
Outline: (§1)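 Immunoblot measured iNOS and COX-2 protein levels in RAW264.7 macrophages stimulated with LPS and treated at 10 μM. Levels are expressed as a percentage of cells given LPS alone.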

[6] = tested on: RAW264.7; assay: Antiinflammatory activity against LPS-stimulated mouse RAW264.7 cells assessed as reduction in iNOS level at 10 uM relative to control; design: scale not given: the % may be the effect or the level left; outline: as §1

Row | SMILES | EC50 [1] [mg/L] | EC50 [2] [mg/L] | EC50 [3] [mg/L] | EC50 [4] [mg/L] | Activity [5] | Activity [6] [%]
1 | CCCC(=O)O[C@H]1[C@H](C(C)C)[C@@H]2[C@@H]([C@H]3C[C@](C)(O)[C@@H](OC(C)=O)CC[C@@](C)(OC(=O)CCC)[C@@H]2O3)[C@](C)(O)[C@@H]1OC(C)=O [SIMPLEXIN C] | > 20 | > 20 | > 20 | > 20 | – | –
2 | C=C1C[C@H]2O[C@H]([C@H]3[C@@H]2[C@](C)(OC(C)=O)CC[C@@H]3C(C)C)[C@](C)(OC(=O)CCC)CC[C@@H]1O [SIMPLEXIN A] | 12.1 (≈ 26.8 µM) | 12.1 (≈ 26.9 µM) | 10.4 (≈ 23 µM) | > 20 | inactive | 15.9
3 | CCCC(=O)O[C@]1(C)CC[C@H](O)[C@@](C)(O)C[C@H]2O[C@@H]1[C@H]1[C@@H]2[C@](C)(OC(C)=O)CC[C@@H]1C(C)C [SIMPLEXIN B] | > 20 | > 20 | > 20 | > 20 | – | –
4 | CCCC(=O)O[C@]1(C)CC[C@H](OC(C)=O)[C@@](C)(O)C[C@H]2O[C@@H]1[C@@H]1[C@@H](C(C)C)[C@H](O)[C@@H](OC(C)=O)[C@@](C)(O)[C@@H]12 [SIMPLEXIN F] | > 20 | > 20 | > 20 | > 20 | – | –
5 | CC(=O)O[C@H]1CC[C@@](C)(OC(C)=O)[C@@H]2O[C@H](C[C@]1(C)O)[C@@H]1[C@H]2[C@@H](C(C)C)[C@H](O)C[C@@]1(C)OC(C)=O [SIMPLEXIN I] | > 20 | > 20 | > 20 | > 20 | – | –
6 | CCCC(=O)O[C@H]1[C@H](C(C)C)[C@@H]2[C@@H]([C@H]3C[C@](C)(O)[C@@H](OC(=O)CCC)CC[C@@](C)(OC(=O)CCC)[C@@H]2O3)[C@](C)(O)[C@@H]1OC(C)=O [SIMPLEXIN D] | 14.5 (≈ 22.7 µM) | > 20 | 15.3 (≈ 23.9 µM) | > 20 | inactive | 37.7
7 | C=CC(=O)O[C@H]1CC[C@@](C)(OC(=O)CCC)[C@@H]2O[C@H](C[C@]1(C)O)[C@@H]1[C@H]2[C@@H](C(C)C)[C@H](OC(=O)CCC)[C@@H](OC(C)=O)[C@@]1(C)O [SIMPLEXIN E] | 7.19 (≈ 11.5 µM) | 10.7 (≈ 17.2 µM) | 12.8 (≈ 20.4 µM) | 17.4 (≈ 27.8 µM) | 37.7% | 4.8
